Data taken from ChEMBL document CHEMBL1125363, “Novel piperidine sigma receptor ligands as potential antipsychotic drugs” (J Med Chem, 1992).

Legend:
[1] = species on record: Mus musculus; test: Oral potency tested by using anti-mescaline test; format: functional
How it was run: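 Mice; mescaline was given to evoke hallucinogen-type behaviour, and the test compound was dosed orally to antagonise it. Potency is the ED50 in mg/kg po. Some ED50s are the average of three measurements.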

[2] = target: Sigma non-opioid intracellular receptor 1 (Mus musculus, UniProt O55242); test: In vitro binding affinity for the mouse sigma opioid receptor
[3] = target: D(2) dopamine receptor (Mus musculus, UniProt P61168); test: In vitro binding affinity towards dopamine receptor D2
[4] = target: Serotonin 2 (5-HT2) receptor (Mus musculus, UniProt Q02152+P34968+P35363); test: In vitro binding affinity for serotonin 5-hydroxytryptamine (5-HT) 2 receptors; format: protein assay

D(2) dopamine receptor, sequence (P61168 whole entry): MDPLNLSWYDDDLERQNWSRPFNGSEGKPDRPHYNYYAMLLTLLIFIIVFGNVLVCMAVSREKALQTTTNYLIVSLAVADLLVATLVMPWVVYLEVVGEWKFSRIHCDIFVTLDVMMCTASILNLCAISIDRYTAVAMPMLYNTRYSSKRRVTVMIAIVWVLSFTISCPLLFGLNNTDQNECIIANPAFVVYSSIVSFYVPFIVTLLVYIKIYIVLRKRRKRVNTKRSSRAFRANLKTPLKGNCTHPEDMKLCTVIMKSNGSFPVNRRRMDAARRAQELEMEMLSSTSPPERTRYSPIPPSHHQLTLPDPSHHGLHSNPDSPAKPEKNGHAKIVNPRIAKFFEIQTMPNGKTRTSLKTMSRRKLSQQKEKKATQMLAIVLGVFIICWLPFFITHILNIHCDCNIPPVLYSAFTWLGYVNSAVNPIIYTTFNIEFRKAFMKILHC
Sigma non-opioid intracellular receptor 1, sequence (O55242 whole entry): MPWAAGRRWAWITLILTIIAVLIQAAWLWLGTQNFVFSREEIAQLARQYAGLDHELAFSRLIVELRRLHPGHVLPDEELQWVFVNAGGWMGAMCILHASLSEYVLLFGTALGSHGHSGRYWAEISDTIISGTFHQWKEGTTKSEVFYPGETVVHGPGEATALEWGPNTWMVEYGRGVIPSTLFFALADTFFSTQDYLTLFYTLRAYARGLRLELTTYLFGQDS

| Compound | ED50 [1] [mg/kg] | Ki [2] [nM] | IC50 [3] [nM] | Ki [4] [nM] |
| --- | --- | --- | --- | --- |
| COc1ccc(C(=O)CC2CCN(Cc3ccccc3)CC2)cc1 | > 30 | 4 | 6070 | 313 |
| COc1ccc(-c2ccc(OCC3CCN(CC4CC4)CC3)cc2)cc1 |  | 218 | 7220 |  |
| Fc1ccc(OCC2CCN(Cc3ccncc3)CC2)cc1.O | 1.1 | 7 | 2750 | 31 |
| O=C(CCCN1CCC(C(=O)Cc2ccc(F)cc2)CC1)c1ccc(F)cc1 | 1.9 | 40 |  | 17 |
| O=C(CC1CCCCN1Cc1ccccc1)c1ccc(F)cc1.O=C(O)/C=C\C(=O)O (configuration not stated) | 4.3 | 37 | 3340 |  |
| CSc1ccc(C(O)CC2CCN(Cc3ccccc3)CC2)cc1 (configuration not stated) | > 30 | 10 | 7630 | > 100 |
| CC1(CN2CCC(COc3ccc(F)cc3)CC2)CC1(Cl)Cl.O=C(O)/C=C/C(=O)O (configuration not stated) | < 10 | 2 | 179 | 15 |
| O.OC(CC1CCN(CCc2ccccc2)CC1)c1ccc(F)cc1 (configuration not stated) | < 10 | 7 | 806 | 101 |
| OC(Cc1ccc(F)cc1)C1CCN(CCCCc2ccccc2)CC1 (configuration not stated) | 18 | 11 | 900 | 65 |
| O.OC(Cc1ccc(F)cc1)C1CCN(CCCc2ccccc2)CC1 (configuration not stated) |  | 7 | 1700 | 41 |
| CC(O)c1ccc(OCC2CCN(CC3CC3)CC2)cc1 (configuration not stated) |  | 98 | > 10000 |  |
| O=C(CC1CCCN(CC2CC2)C1)c1ccc(F)cc1 (configuration not stated) | 1.3 | 17 | 185 |  |
| O=C(CC1CCCN(Cc2ccccc2)C1)c1ccc(F)cc1 (configuration not stated) | 1.1 | 14 | 34 |  |
| CC1CC1CN1CCC(COc2ccc(F)cc2)CC1.O=C(O)/C=C\C(=O)O (configuration not stated) | > 10 | 5 | 945 | 24 |
| Nc1ccc(C(=O)CC2CCN(CC3CC3)CC2)cc1.O | 10 | 146 | > 10000 |  |
| OC(CC1CCN(CCC2CC2)CC1)c1ccc(F)cc1 (configuration not stated) |  | 155 | > 10000 |  |
| FC(F)(F)c1ccc(OCC2CCN(Cc3ccccc3)CC2)cc1 | 6 | 2 | 1930 | 350 |
| O=C(CC1CCN(Cc2ccc(C(F)(F)F)cc2)CC1)c1ccc(F)cc1 | 1.8 | 3 | 195 | 6 |
| c1cc(OCC2CCN(CC3CC3)CC2)ccn1 |  | 175 | > 10000 |  |
| O=C(CC1CCN(CCc2ccc(Cl)cc2)CC1)c1ccc(F)cc1 | 1.8 | 5 | 14 | 8.4 |
| O=C(Cc1ccc(F)cc1)CC1CCN(Cc2ccccc2)CC1.O=C(O)/C=C\C(=O)O | > 30 | 3 | 1100 | 316 |
| C[S+]([O-])c1ccc(C(=O)CC2CCN(Cc3ccccc3)CC2)cc1.O (configuration not stated) | > 30 | 53 | > 10000 | 204 |
| O=C(CC1CCN(CCc2ccc(F)cc2)CC1)c1ccc(F)cc1 | 0.13 | 7 | 57 | 10 |
| CS(=O)(=O)c1ccc(C(=O)CC2CCN(Cc3ccccc3)CC2)cc1 | > 30 | 18 | > 10000 | 116 |
| COc1ccc(CN2CCC(COc3ccc(F)cc3)CC2)cc1.O.O=C(O)/C=C\C(=O)O | 6.5 | 30 | 1340 |  |

| Compound | ED50 [1] [mg/kg] | Ki [2] [nM] | IC50 [3] [nM] | Ki [4] [nM] |
| --- | --- | --- | --- | --- |
| O.OC(CC1CCN(Cc2ccccc2)CC1)c1ccco1 (configuration not stated) | > 30 | 11 | > 10000 | 1323 |
| O=C(CC1CCN(Cc2ccccc2)CC1)c1ccc(-c2ccccc2)cc1 | 30 | 33 | 3010 | > 100 |
| CC(=O)c1ccc(OCC2CCN(CC3CC3)CC2)cc1 | > 30 | 9 | 539 | > 1000 |
| [O-][S+](CC1CCN(CCC2CC2)CC1)c1ccc(F)cc1 (configuration not stated) |  | 310 | > 10000 |  |
| CN(C)S(=O)(=O)c1ccc(OCC2CCN(CC3CC3)CC2)cc1 |  | > 10000 |  |  |
| O.c1ccc(CN2CCC(COc3ccc4ccccc4c3)CC2)cc1 | > 30 | 6 | 1020 | 173 |
| O.O=C(Cc1ccc(F)cc1)C1CCN(Cc2ccccc2)CC1.O=C(O)/C=C\C(=O)O | 18 | 3 | 4560 | 290 |
| Cl.Fc1ccc(OCC2CCN(CC3CC3)CC2)cc1F | 4.5 | 2 | 2840 | 41 |
| c1cnc(OCC2CCN(CC3CC3)CC2)nc1 |  | 347 | 4440 |  |
| Cl.c1ccc(OCC2CCN(CC3CC3)CC2)nc1 | > 30 | 44 | 4670 | 1378 |
| Cl.O=[N+]([O-])c1ccc(OCC2CCN(Cc3ccccc3)CC2)cc1 | 14 | 5 | 4390 | 272 |
| Cl.Fc1ccc(OCCC2CCN(Cc3ccccc3)CC2)cc1.O | 16 | 4 | 114 | < 100 |
| COc1cc(OCC2CCN(CC3CC3)CC2)cc(OC)c1OC.Cl | > 30 | 50 | > 10000 | 8706 |
| Br.CN(C)c1ccc(C(=O)CC2CCN(CC3CC3)CC2)cc1.O | 30 | 33 | > 10000 | 559 |
| Cl.OC(CC1CCN(Cc2ccccc2)CC1)c1ccc(C(F)(F)F)cc1 (configuration not stated) | > 30 | 6 | > 10000 | > 100 |
| Cl.Clc1ccc(OCC2CCN(CC3CC3)CC2)cc1Cl | 3.3 | 8 | 1650 | 87 |
| Cl.Oc1ccc(CN2CCC(COCc3ccc(F)cc3)CC2)cc1 | > 10 | 7 | 3130 | 500 |
| Cl.OC(Cc1ccccc1)C1CCN(Cc2ccccc2)CC1 (configuration not stated) | < 10 | 18 | 8300 | 1603 |
| Cl.Fc1ccc(COCC2CCN(Cc3ccc(OCc4ccccc4)cc3)CC2)cc1 | < 30 | 27 | 773 | < 100 |
| CSc1ccc(OCC2CCN(CC3CC3)CC2)cc1.Cl | > 30 | 7 | 1980 | 114 |
| Fc1ccc(COCC2CCN(CCCc3ccccc3)CC2)cc1 |  | 304 | > 10000 |  |
| CCNc1ccc(OCC2CCN(CC3CC3)CC2)cc1.Cl.O | > 30 | 33 | > 10000 | > 10000 |
| COc1ccc(OCC2CCN(CC3CC3)CC2)cc1.Cl.O | > 30 | 18 | > 10000 | > 100 |
| COC(=O)c1ccc(CN2CCC(COCc3ccc(F)cc3)CC2)cc1.Cl | > 10 | 7 | 1980 | 313 |
